In ChEMBL document CHEMBL1821621, “Isolation and biological evaluation of jatrophane diterpenoids from Euphorbia dendroides” (J Nat Prod, 2011):

Experiments:
[1] = target: T1, ATP-dependent translocase ABCB1 (Homo sapiens, UniProt P08183); assay: Reversal of MDR1-mediated doxorubicin resistance in multidrug resistant human NCI-H460 cells assessed as combination index at 5 uM after 72 hrs by SRB assay; conditions: nci-h460, 72 h
[2] = target: T1, ATP-dependent translocase ABCB1; assay: Reversal of MDR1-mediated paclitaxel resistance in multidrug resistant human NCI-H460 cells assessed as combination index at 2.5 uM after 72 hrs by SRB assay; assay type: cell-based; conditions: nci-h460, 72 h
Method in brief: (§1)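 Resistant NCI-H460/R cells received 1, 2.5 or 5 μM compound simultaneously with 0.0055 μM paclitaxel for 72 h. Growth was read by SRB assay. Relative reversion = IC50 of paclitaxel / IC50 of the combination. Interaction was scored by the combination index method (median effect, multiple drug effect equation).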

[3] = target: T1, ATP-dependent translocase ABCB1; assay: Reversal of MDR1-mediated paclitaxel resistance in multidrug resistant human NCI-H460 cells assessed as combination index at 1 uM after 72 hrs by SRB assay; assay type: cell-based; conditions: nci-h460, 72 h
Method in brief: as §1

[4] = target: T1, ATP-dependent translocase ABCB1; assay: Reversal of MDR1-mediated paclitaxel resistance in multidrug resistant human NCI-H460 cells assessed as combination index at 5 uM after 72 hrs by SRB assay; assay type: cell-based; conditions: nci-h460, 72 h
Method in brief: as §1

DLD-1 = assay: Anticancer activity against human DLD1 cells after 72 hrs by SRB assay; assay type: functional, cell-based; conditions: DLD-1, 72 h
Method in brief: (§2)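 Cells were seeded in 96-well plates and left overnight: NCI-H460 and DLD-1 at 2000 cells/well, U-87 MG and NCI-H460/R at 4000 cells/well. NCI-H460/R was selected from NCI-H460 and kept in 100 nM doxorubicin. Compound exposure lasted 72 h. Cellular protein was stained with sulforhodamine B, and IC50 was obtained by linear regression.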

NCI-H460 [5] = assay: Anticancer activity against human NCI-H460 cells after 72 hrs by SRB assay; assay type: functional, cell-based; conditions: NCI-H460, 72 h
Method in brief: as §2

[6] = Anticancer activity against human U87MG cells after 72 hrs by SRB assay; assay type: functional, cell-based, U-87MG ATCC; conditions: U-87 MG
Method in brief: as §2

NCI-H460 [7] = assay: Anticancer activity against multidrug resistant human NCI-H460 cells after 72 hrs by SRB assay; assay type: functional, cell-based; conditions: NCI-H460, 72 h
Method in brief: as §2

[8] = target: T1, ATP-dependent translocase ABCB1; assay: Reversal of MDR1-mediated paclitaxel resistance in human NCI-H460 cells assessed as ratio of compound IC50 to IC50 of paclitaxel at 1 uM after 72 hrs by SRB assay; assay type: cell-based; conditions: nci-h460, 72 h
Method in brief: as §1

[9] = target: T1, ATP-dependent translocase ABCB1; assay: Reversal of MDR1-mediated paclitaxel resistance in multidrug resistant human NCI-H460 cells assessed as Rho123 accumulation at 5 uM after 30 mins by FACScalibur flow cytometry relative to control; assay type: cell-based; conditions: nci-h460, 0.5 h
Method in brief: (§3)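 NCI-H460/R cells were grown to 80% confluence, trypsinized and resuspended in medium containing Rho123. They were treated with compound at 5 or 20 μM for 30 min at 37 °C in 5% CO2, and Rho123 fluorescence (FL2-H) was read by flow cytometry. FAR = FL2-H of treated MDR cells / FL2-H of untreated MDR control.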

[10] = target: T1, ATP-dependent translocase ABCB1; assay: Reversal of MDR1-mediated paclitaxel resistance in multidrug resistant human NCI-H460 cells assessed as Rho123 accumulation at 20 uM after 30 mins by FACScalibur flow cytometry relative to control; assay type: cell-based; conditions: nci-h460, 0.5 h
Method in brief: as §3

[11] = target: T1, ATP-dependent translocase ABCB1; assay: Reversal of MDR1-mediated paclitaxel resistance in human NCI-H460 cells assessed as ratio of compound IC50 to IC50 of paclitaxel at 2.5 uM after 72 hrs by SRB assay; assay type: cell-based; conditions: nci-h460, 72 h
Method in brief: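 Growth was read by SRB assay. Relative reversion = IC50 of paclitaxel / IC50 of the combination. Interaction was scored by the combination index method (median effect, multiple drug effect equation).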

[12] = target: T1, ATP-dependent translocase ABCB1; assay: Reversal of MDR1-mediated doxorubicin resistance in human NCI-H460 cells assessed as ratio of compound IC50 to IC50 of paclitaxel at 5 uM after 72 hrs by SRB assay; assay type: cell-based; conditions: nci-h460, 72 h, in the assay text read “IC50 of doxorubicin” for “IC50 of paclitaxel”
Method in brief: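 NCI-H460/R cells received 5 μM compound simultaneously with 0.055 μM doxorubicin for 72 h, read by SRB. Relative reversion = IC50 of doxorubicin alone / IC50 of the combination. Values are the mean ± standard deviation of five independent experiments, with IC50 by linear regression.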

T1 sequence (P08183 whole entry): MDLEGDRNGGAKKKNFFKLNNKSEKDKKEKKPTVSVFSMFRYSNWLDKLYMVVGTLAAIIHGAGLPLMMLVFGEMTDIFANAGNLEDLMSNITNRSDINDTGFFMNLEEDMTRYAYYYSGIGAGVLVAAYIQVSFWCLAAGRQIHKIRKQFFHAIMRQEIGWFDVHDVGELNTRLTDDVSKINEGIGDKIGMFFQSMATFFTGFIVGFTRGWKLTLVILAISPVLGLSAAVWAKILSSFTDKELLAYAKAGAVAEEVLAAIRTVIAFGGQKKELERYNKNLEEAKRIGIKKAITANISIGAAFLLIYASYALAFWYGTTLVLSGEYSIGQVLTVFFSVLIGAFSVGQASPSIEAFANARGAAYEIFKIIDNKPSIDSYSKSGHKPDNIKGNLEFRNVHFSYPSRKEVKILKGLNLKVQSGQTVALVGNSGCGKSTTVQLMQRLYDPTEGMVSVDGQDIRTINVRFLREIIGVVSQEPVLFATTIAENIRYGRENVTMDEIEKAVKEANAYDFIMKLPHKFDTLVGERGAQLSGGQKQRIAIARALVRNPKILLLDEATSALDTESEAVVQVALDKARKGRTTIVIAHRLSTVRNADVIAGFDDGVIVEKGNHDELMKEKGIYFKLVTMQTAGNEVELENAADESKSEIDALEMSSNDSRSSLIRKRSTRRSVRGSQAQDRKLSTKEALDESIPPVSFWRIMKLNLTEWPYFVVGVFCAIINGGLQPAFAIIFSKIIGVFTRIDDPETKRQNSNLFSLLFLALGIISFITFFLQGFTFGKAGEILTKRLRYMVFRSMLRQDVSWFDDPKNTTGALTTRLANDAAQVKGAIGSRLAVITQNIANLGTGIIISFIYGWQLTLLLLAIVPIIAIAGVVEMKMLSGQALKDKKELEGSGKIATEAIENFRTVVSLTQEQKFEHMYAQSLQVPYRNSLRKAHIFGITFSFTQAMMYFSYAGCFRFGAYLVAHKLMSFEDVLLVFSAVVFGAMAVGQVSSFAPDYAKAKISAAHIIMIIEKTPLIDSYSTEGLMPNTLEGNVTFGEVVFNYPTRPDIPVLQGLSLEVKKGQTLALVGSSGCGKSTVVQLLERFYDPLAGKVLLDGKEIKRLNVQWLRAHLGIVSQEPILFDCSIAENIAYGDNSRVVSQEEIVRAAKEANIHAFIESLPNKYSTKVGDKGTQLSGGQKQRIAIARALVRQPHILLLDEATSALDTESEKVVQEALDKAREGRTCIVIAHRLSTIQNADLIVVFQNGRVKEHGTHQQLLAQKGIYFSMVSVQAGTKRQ

| fractional inhibitory concentration index (FICI) [1] | fractional inhibitory concentration index (FICI) [2] | fractional inhibitory concentration index (FICI) [3] | fractional inhibitory concentration index (FICI) [4] | IC50 (DLD-1) [µM] | IC50 (NCI-H460 [5]) [µM] | IC50 (NCI-H460 [7]) [µM] | Ratio [9] | Ratio [10] | Structure (SMILES) | IC30 (DLD-1) [µM] | IC30 (NCI-H460 [5]) [µM] | IC30 [6] [µM] | IC50 [6] [µM] | IC30 (NCI-H460 [7]) [µM] | Ratio IC50 [8] | Ratio IC50 [11] | Ratio IC50 [12] |
| --- | --- | --- | --- | --- | --- | --- | --- | --- | --- | --- | --- | --- | --- | --- | --- | --- | --- |
| < 0.5 | < 0.5 | < 1 | < 0.5 | – | – | – | – | – | COc1ccc(CCN(C)CCCC(C#N)(c2ccc(OC)c(OC)c2)C(C)C)cc1OC (stereo not drawn) | – | – | – | – | – | – | – | – |
| < 0.5 | < 1 | < 0.5 | < 0.5 | 59.3 | 46.6 | 44.8 | 2.1 | 3.2 | C=C1[C@@H](OC(=O)C(C)C)[C@@H](OC(C)=O)[C@@H](OC(=O)c2cccnc2)C(C)(C)/C=C/[C@@H](C)C(=O)[C@@]2(O)C[C@H](C)[C@H](OC(=O)CC)[C@@H]2[C@H]1OC(C)=O [EUPHODENDROPHANE A] | 7.3 | 31 | 74.7 | 155 | 26.6 | 3 | 19 | 19 |
| < 0.5 | < 1 | < 1 | < 0.5 | 22.1 | 16.2 | 17.2 | 1.9 | 3 | C=C1[C@@H](OC(=O)C(C)C)[C@@H](OC(C)=O)[C@@H](OC(=O)c2cccnc2)C(C)(C)/C=C/[C@@H](C)C(=O)[C@@]2(O)C[C@H](C)[C@H](OC(=O)C(C)C)[C@@H]2[C@H]1OC(C)=O [EUPHODENDROPHANE B] | 4.8 | 6.1 | 6.8 | 108 | 3.9 | 11 | 25 | 28 |
| – | – | – | – | 42.7 | 21.3 | 30.1 | – | – | C=C1[C@@H](OC(C)=O)[C@@H](OC(=O)c2ccccc2)[C@@H](OC(C)=O)C(C)(C)/C=C/[C@@H](C)C(=O)[C@@]2(O)C[C@H](C)[C@H](OC(=O)C(C)C)[C@@H]2[C@H]1OC(C)=O [EUPHODENDROPHANE D] | 14.2 | 11.7 | 10.4 | 52.6 | 14.6 | – | – | – |
| – | – | – | – | 37.9 | 21.9 | 49.8 | – | – | C=C1[C@@H](OC(=O)C(C)C)[C@@H](OC(=O)c2ccccc2)[C@@H](OC(C)=O)C(C)(C)/C=C/[C@@H](C)C(=O)[C@@]2(O)C[C@H](C)[C@H](OC(=O)CC)[C@@H]2[C@H]1OC(C)=O [EUPHODENDROPHANE E] | 13.7 | 8.3 | 14.1 | 73.1 | 15.2 | – | – | – |
| – | – | – | – | 75.3 | 14.8 | 90.8 | – | – | CC(=O)OC/C1=C/[C@H]2[C@@H](OC(C)=O)[C@](C)(OC(C)=O)C[C@]2(OC(C)=O)C(=O)[C@H](C)/C=C/C(C)(C)[C@H](OC(=O)c2cccnc2)[C@H](OC(C)=O)[C@@H]1OC(=O)C(C)C [EUPHODENDROPHANE F] | 38.8 | 4.8 | 27.3 | 65.5 | 51.9 | – | – | – |
| – | – | – | – | 0.039 | 0.0094 | 2.08 | – | – | CC(=O)O[C@H]1C(=O)[C@@]2(C)[C@H]([C@H](OC(=O)c3ccccc3)[C@]3(O)C[C@H](OC(=O)[C@H](O)[C@@H](NC(=O)c4ccccc4)c4ccccc4)C(C)=C1C3(C)C)[C@]1(OC(C)=O)CO[C@@H]1C[C@@H]2O [PACLITAXEL] | 0.023 | 0.0036 | 0.049 | 0.09 | 0.44 | – | – | – |

| Structure (SMILES) | fractional inhibitory concentration index (FICI) [1] | fractional inhibitory concentration index (FICI) [2] | fractional inhibitory concentration index (FICI) [3] | fractional inhibitory concentration index (FICI) [4] | IC50 (DLD-1) [µM] | IC50 (NCI-H460 [5]) [µM] | IC50 (NCI-H460 [7]) [µM] | Ratio [9] | Ratio [10] | IC30 (DLD-1) [µM] | IC30 (NCI-H460 [5]) [µM] | IC30 [6] [µM] | IC50 [6] [µM] | IC30 (NCI-H460 [7]) [µM] | Ratio IC50 [8] | Ratio IC50 [11] | Ratio IC50 [12] |
| --- | --- | --- | --- | --- | --- | --- | --- | --- | --- | --- | --- | --- | --- | --- | --- | --- | --- |
| CC1=C[C@@H]2[C@H](C1=O)[C@H](O)C(C)=C[C@H]1[C@@H]3C(C)(C)[C@]3(OC(=O)C(C)C)[C@H](OC(=O)c3ccccc3)[C@@H](C)[C@]21O [EUPHODENDRIANE A] | – | – | – | – | 27.4 | 14.3 | 26 | – | – | 13.3 | 7 | 33.2 | 60.1 | 15.7 | – | – | – |
